The conditions of assay [1]: read-out: IC50 broad anticancer activity; cited from earlier work.
The next assay has as its system A549. Briefly: MTT cytotoxicity assay. Format: cell-based. The settings on record: Homo sapiens, A549, 48 h, read-out: IC50 A549. The method, boiled down:
(§1)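 Human cancer (A549, MCF-7) and normal (MCF-10A, THLE2, WISH) lines cultured in RPMI-1640/DMEM with L-glutamine, 10% FBS and 1% penicillin-streptomycin at 37 °C, 5% CO2. […] MTT absorbance read at […]. IC50 taken from concentration-viability curves.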
Background: Tetrazolium assays rely on reduction of a dye to a coloured formazan, in cell work by metabolically active cells.

In another assay the target is Topoisomerase II (Homo sapiens, UniProt P11388). Briefly: Topo II inhibition assay. Format: biochemical.
Topoisomerase II, sequence (P11388 whole entry): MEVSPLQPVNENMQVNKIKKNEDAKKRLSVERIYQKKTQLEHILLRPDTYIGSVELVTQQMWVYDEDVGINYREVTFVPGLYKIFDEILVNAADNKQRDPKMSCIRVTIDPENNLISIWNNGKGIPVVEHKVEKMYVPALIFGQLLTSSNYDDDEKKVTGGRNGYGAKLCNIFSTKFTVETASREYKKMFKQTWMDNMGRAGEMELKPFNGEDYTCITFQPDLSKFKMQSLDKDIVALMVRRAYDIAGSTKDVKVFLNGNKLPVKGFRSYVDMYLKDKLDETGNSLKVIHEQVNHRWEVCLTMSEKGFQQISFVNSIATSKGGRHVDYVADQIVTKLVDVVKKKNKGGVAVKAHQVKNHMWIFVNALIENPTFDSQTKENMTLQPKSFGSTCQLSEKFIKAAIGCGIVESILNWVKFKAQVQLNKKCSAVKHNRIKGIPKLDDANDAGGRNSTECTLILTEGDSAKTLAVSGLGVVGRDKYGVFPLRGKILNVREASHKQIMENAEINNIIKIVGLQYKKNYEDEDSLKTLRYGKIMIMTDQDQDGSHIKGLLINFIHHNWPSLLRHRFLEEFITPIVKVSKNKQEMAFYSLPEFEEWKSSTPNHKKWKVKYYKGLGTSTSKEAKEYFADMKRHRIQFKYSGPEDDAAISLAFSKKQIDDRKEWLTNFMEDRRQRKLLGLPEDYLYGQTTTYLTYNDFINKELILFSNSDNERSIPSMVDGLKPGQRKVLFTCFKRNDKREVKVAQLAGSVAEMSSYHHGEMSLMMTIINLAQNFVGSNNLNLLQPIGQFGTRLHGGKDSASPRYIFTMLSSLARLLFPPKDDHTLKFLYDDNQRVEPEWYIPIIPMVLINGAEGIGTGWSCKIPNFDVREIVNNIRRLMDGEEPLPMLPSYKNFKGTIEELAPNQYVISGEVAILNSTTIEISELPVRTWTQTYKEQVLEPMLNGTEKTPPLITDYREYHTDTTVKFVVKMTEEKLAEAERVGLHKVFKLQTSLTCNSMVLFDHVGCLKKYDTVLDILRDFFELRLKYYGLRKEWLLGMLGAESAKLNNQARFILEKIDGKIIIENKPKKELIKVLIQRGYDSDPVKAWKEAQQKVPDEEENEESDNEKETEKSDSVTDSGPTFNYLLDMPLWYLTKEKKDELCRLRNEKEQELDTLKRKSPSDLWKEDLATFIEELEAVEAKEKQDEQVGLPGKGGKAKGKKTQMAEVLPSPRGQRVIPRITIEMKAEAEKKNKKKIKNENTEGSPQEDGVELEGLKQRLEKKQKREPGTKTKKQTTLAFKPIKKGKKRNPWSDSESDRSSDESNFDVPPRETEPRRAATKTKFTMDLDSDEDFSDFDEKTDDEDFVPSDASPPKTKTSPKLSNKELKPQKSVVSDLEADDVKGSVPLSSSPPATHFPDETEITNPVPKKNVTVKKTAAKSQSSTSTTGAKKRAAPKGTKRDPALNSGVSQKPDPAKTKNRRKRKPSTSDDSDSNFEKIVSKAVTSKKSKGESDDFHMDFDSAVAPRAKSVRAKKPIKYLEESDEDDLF
A further assay has as its system MCF-7. Description: MTT cytotoxicity assay. The settings on record: Homo sapiens, MCF7, 48 h, read-out: IC50 MCF-7. Format: cell-based. The method, boiled down:
as §1

The structures appear in SMILES notation. Some results are limits rather than exact numbers.

For orientation: IC50 means the concentration that gives 50% inhibition. Turning to `CCN1C(=O)C(=Cc2ccccc2)SC1=S` [BTR-1, 5-Benzylidene-3-ethyl rhodanine], the IC50 in assay [1] was under 10 µM.

On to `CC(=O)OC[C@H]1O[C@@H](N2C(=O)/C(=C/c3ccccc3)SC2=S)[C@H](OC(C)=O)[C@@H](OC(C)=O)[C@@H]1OC(C)=O` [Compound 11a, 5-((Z)-Benzylidene)-3-(2′,3′,4′,6′-tetra-O-acetyl-β-D-glucopyranosyl)-2-thioxo-4-thiazolidinone], for which the IC50 amounted to 9.8 ± 0.11 µM in the assay on A549, 7.6 ± 0.24 µM against Topoisomerase II and 3.7 ± 0.13 µM with MCF-7.

Values taken from publication PMC10099454 (ACS Omega, 2023).
